Screening results from PubChem BioAssay.
A selection: hits, their analogues and other compounds. The true share with any hit is near 3.5%.
RGS4 inh: RGS4 inhibitors, primary screen, cell-based, HEK293 M3R inducible RGS4, calcium flux. Regulator of G-protein signaling 4 (Homo sapiens), P49798. Fluo-4 calcium flux; hits give high values; triggered by carbachol at its EC20. B-score at 10 µM. 310,000 tested, 0.45% active;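 active = B-score, a plate-corrected calcium signal, over three deviations above library mean, with baseline fluorescence within five deviations of library mean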;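 note: RGS4 expression induced by doxycycline in cells with stable M3 receptor; B-score is computed from the integrated fluorescence ratio over baseline after carbachol; higher B-score means a larger calcium signal and so more RGS4 inhibition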
Target sequence (P49798 whole entry, looked up): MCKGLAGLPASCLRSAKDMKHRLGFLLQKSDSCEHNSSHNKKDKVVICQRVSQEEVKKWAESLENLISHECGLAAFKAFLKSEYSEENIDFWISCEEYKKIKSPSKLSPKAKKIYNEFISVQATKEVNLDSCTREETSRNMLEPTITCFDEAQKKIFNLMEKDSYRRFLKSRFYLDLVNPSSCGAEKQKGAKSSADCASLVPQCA
RGS4 act: RGS4 potentiators or activators, primary screen, cell-based, HEK293 M3R inducible RGS4, calcium flux | carbachol calcium flux Fluo4; hits give low values | B-score at 10 µM | 310,000 tested, 0.92% active | AID 463111, 2010;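 active = B-score of the integrated calcium signal more than 4 SD below the library mean, with starting fluorescence not abnormally high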;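 note: negative B-score means reduced calcium response which marks RGS4 activation or potentiation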
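Assay system: HEK293 FlpIn-TREx cells, stable M3R, doxycycline-inducible RGS4 / Probe or stimulus: carbachol, ECmax concentration / Times: overnight RGS4 induction, 30 min dye load 37 °C, 20 min compound RT / Signal: kinetic calcium fluorescence imaging with Fluo4-AM dye, 2 µM / Measure: Agonist-evoked peak-minus-minimum fluorescence over baseline, integrated ratio, B score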
MrgX1 ag: agonists of human MrgX1 receptor, primary screen, HEK293 cells, Fluo-4 calcium flux; B-score at 10 µM; Mas-related G-protein coupled receptor member X1 (Homo sapiens), Q96LB2; Fluo-4 calcium fluorescence, agonist mode; hits give high values; 310,000 tested, 0.44% active;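 active = calcium response B-score plate-corrected fluorescence ratio at least 3 library SD, with starting fluorescence B-score inside 5 SD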
Target sequence (Q96LB2 whole entry, looked up): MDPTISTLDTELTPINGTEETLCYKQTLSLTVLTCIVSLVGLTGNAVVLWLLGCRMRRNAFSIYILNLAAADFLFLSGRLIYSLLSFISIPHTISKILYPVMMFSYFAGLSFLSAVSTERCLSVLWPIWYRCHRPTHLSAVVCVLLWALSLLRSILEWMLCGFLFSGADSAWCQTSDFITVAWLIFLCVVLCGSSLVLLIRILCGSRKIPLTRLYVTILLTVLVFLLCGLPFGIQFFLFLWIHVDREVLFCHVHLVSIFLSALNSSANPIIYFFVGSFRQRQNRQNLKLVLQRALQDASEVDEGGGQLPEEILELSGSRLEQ
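Test system: HEK293 cells stably expressing human MrgX1 receptor; amount: 15,000 cells per well; doses: compound delivered in addition one of three; times: overnight plating before 1 h dye loading; detection: Fluo-4 NW calcium-flux fluorescence, kinetic read; read-out basis: B-scored fluorescence response ratio; controls: positive and negative controls per plate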
MrgX1 PAM: positive allosteric modulators of MrgX1, primary screen, HEK293 cells, Fluo-4 calcium flux; Mas-related G-protein coupled receptor member X1 (Homo sapiens), Q96LB2; FDSS; hits give high values; B-score at 10 µM; 310,000 tested, 0.63% active; AID 588675, 2011;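 active = plate-corrected calcium response at least 3 library SD above typical, normal starting fluorescence, not activating the receptor alone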;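 note: compound read alongside a low EC10 to EC30 dose of BAM8-22 agonist; peak minus trough fluorescence over baseline measured at the second addition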
MrgX1 antag: antagonists of human MrgX1 receptor, primary screen, HEK293 cells, Fluo-4 calcium flux; 310,000 tested, 1.3% active; B-score at 10 µM; AID 588676, 2011; Mas-related G-protein coupled receptor member X1 (Homo sapiens), Q96LB2; BAM8-22 antagonism; hits give low values;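 active = calcium-response B-score plate-corrected more than 3 library SD below zero, starting fluorescence within 5 deviations, no agonist response on first addition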;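 note: peak minus trough fluorescence over baseline after final BAM8-22 challenge near maximal dose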
MrgX1 ant reconf: MrgX1 receptor antagonists, duplicate retest, confirmation, HEK293 cells, Fluo-4 calcium flux | shares compounds with MrgX1 antag | BAM8-22 calcium flux; hits give low values | remaining BAM8-22 calcium response % of control (hits give low values), % at 10 µM | 2,300 tested, 19% active | AID 602420, 2012;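 active = remaining agonist calcium response no higher than 100% minus 3 SD of agonist-only control wells, with starting fluorescence near control levels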;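 note: agonist BAM8-22 given at a near maximal EC90 to ECmax level; peak minus minimum fluorescence divided by baseline after agonist addition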
HEK293 Ca flux: nonspecific calcium signal in parental HEK293, confirmation, counter-screen for MrgX1 antagonist project, parental HEK293 cells, Fluo-4 calcium flux; shares compounds with MrgX1 antag; Fluo-4 calcium fluorescence, FDSS; fluorescence ratio F(max-min)/F0 at 10 µM; 4,000 tested, 2% active; AID 624111, 2012;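 active = duplicate-averaged calcium fluorescence ratio at least three times the standard deviation of buffer wells, a nonspecific response in parental cells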
HEK293 Ca counter: calcium response in parental HEK293 cells, primary screen, counter-screen for MrgX1 allosteric activator project, cell-based, Fluo-4 calcium flux, duplicate. fluorescence ratio F(max-min)/F0 at 10 µM. shares compounds with MrgX1 antag. AID 624114, 2012. 4,000 tested, 0.4% active. Fluo-4 fluorescence ratio; hits give high values;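 active = calcium fluorescence ratio, averaged over duplicates, at least 3 SD of the buffer-well ratio, meaning a nonspecific response in receptor-free cells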;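 note: untransfected parental HEK293 lacking MrgX1 used as counterscreen for MrgX1 allosteric activators; fluorescence change taken during the second addition on a kinetic imager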
HEK293 Ca cntr2: calcium response in parental HEK293 cells, primary screen, counter-screen for MrgX1 agonist project, cell-based, Fluo-4 calcium flux, duplicate, agonist mode; shares compounds with MrgX1 antag; Fluo-4 calcium fluorescence (FDSS); hits give high values; fluorescence ratio F(max-min)/F0 at 10 µM; 4,000 tested, 8.7% active; AID 624115, 2012;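 active = calcium fluorescence ratio at least three times the spread of buffer wells, meaning a non-specific response in parental cells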
Starred values were filed as active, the others as inactive; i = inactive; x = no result shown.

SMILES	RGS4 inh	RGS4 act	MrgX1 ag	MrgX1 PAM	MrgX1 antag	MrgX1 ant reconf	HEK293 Ca flux	HEK293 Ca counter	HEK293 Ca cntr2
COc1cc(NC(=O)c2ccco2)c(OC)cc1NC(=O)Nc1ccccc1Cl	i	i	i	i	-5.9*	i	i	i	i
Cc1nc(Cc2nnc(SC(C)C(=O)Nc3cccc(C#N)c3)o2)cs1 (centres undefined)	i	i	i	i	-5.9*	i	i	i	i
COC(=O)c1cccc(S(=O)(=O)N2CCCC2)c1	i	i	i	i	-5.9*	i	i	i	i
CCc1sc(NC(=O)COC)nc1-c1ccccc1	i	i	i	i	-4.6*	i	i	i	i
COc1ccc(NC(=O)c2nc[nH]c2C(=O)N2CCN(C(=O)OC(C)(C)C)CC2)cc1	i	i	i	i	-7.7*	i	i	i	i
CN1CCN(S(=O)(=O)c2ccc(N3CCc4ccccc4C3)nc2)CC1	i	i	i	i	i	x	x	x	x
CC(C)c1onc(C(=O)N2CCN(C(c3ccccc3)c3ccccc3)CC2)c1[N+](=O)[O-]	i	i	i	i	i	x	x	x	x
CN(C)c1ccc(C(CNS(=O)(=O)c2ccc([N+](=O)[O-])cc2)N2CCCC2)cc1 (centres undefined)	i	i	i	i	i	x	x	x	x
Cc1cccc(C(=O)NCC(c2cccs2)N2CCOCC2)c1 (centres undefined)	i	i	i	i	i	x	x	x	x
COc1ccc(C(=O)N2CCCC2)cc1S(=O)(=O)N1CCOCC1	i	i	i	i	i	x	x	x	x
Cc1ccc(C)c(NC(=S)N2CCN(CCO)CC2)c1	i	i	i	i	-4.8*	i	i	i	i
Cc1noc(C)c1C(=O)Nc1nc2ccc(S(C)(=O)=O)cc2s1	i	i	i	i	-7.5*	i	i	i	i
O=C(Nc1ccc(F)cc1)Nc1ccc2c(c1)OCO2	i	i	i	i	-4.8*	i	i	i	i
CC(C)C(NS(=O)(=O)c1cccs1)C(=O)NCc1ccc2c(c1)OCO2 (centres undefined)	i	i	i	i	-4.6*	i	i	i	i
CCOc1ccccc1N1CCN(C/C=C/c2ccc(N(C)C)cc2)CC1	i	i	i	i	-4.7*	i	i	i	i
O=C(O)/C=C/C(=O)Nc1ccc(S(=O)(=O)Nc2nccs2)cc1	i	i	i	i	i	x	x	x	x
c1ccc(CSc2nnc(Cc3ccccc3)o2)cc1	i	i	i	i	i	x	x	x	x
CCC(=O)Nc1ccc(S(=O)(=O)N2CCc3ccccc3C2)cc1	i	i	i	i	-7.9*	i	i	i	i
CCN(c1ccccc1)c1cc(C)nc2ncnn12	i	i	i	i	-6.6*	i	i	i	i
COc1ccc(-n2nnnc2SCC(=O)c2cccc(OC)c2)cc1	i	i	i	i	-4.6*	i	i	i	i
COc1cc(CNCCO)cc(Br)c1OCc1cccs1	i	i	i	i	i	x	x	x	x
CCN1CCc2c(sc(NC(=O)Nc3ccc(Cl)c(Cl)c3)c2C(N)=O)C1	x	x	i	i	i	x	x	x	x
COC(=O)c1cc2c(ccn2-c2ccc(F)cc2)n1Cc1ccc(C#N)cc1	i	i	i	i	-4.7*	i	i	i	i
CCCc1nc(SCC(=O)N2CCOCC2)c2c(C)c(C)sc2n1	i	i	i	i	i	x	x	x	x
C=CCNC(=O)CSc1nc2sccc2c(=O)n1-c1ccccc1	i	i	i	i	-5.1*	i	i	i	i
O=C(CCNC(=O)c1ccccc1Cl)Nc1nc(-c2ccc(F)cc2)cs1	i	i	i	i	-5.5*	i	i	i	i
Cc1n[nH]c(C)c1CCc1nc2c3ccccc3nc(SCC(=O)Nc3ccccc3F)n2n1	i	i	i	i	-7*	i	i	i	i
Cc1nn(C)cc1CNC(=O)c1cnn2c(C(F)F)cc(C3CC3)nc12	i	i	i	i	-4.7*	i	i	i	i
N#CC1=C(N)OC2=C(C(=O)CCC2)C12CCC1(CC2)OCCO1	i	i	i	i	i	x	x	x	x
